Source: ChEMBL document CHEMBL4680221, “Discovery of pyrazole derivatives as cellular active inhibitors of histone lysine specific demethylase 5B (KDM5B/JARID1B)” (Eur J Med Chem, 2020)
Calls of active or inactive are those of the source. The calls are words filed in the database; no cut-off is given here.

Assays:
MKN-45 = test: Inhibition of KDM4 in human MKN-45 cells assessed as increase in H3K9me3 accumulation at 0.5 to 20 uM measured after 5 days by Western blot analysis; format: cell-based; settings: dose 0.5-20 µM, time 5.0 day
Outline: (§1)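 MKN45 cells were treated for 5 days and lysed in RIPA buffer. About 30 µg protein was run on 10% SDS-PAGE and transferred to 0.2 µm nitrocellulose, then blocked with 5% milk in PBS for 2 h. Blots were probed for histone methylation marks with histone 3 as loading control and detected by ECL.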

[1] = Cytotoxicity against human GES1 cells assessed as reduction in cell proliferation at 100 uM by MTS assay relative to control; format: cell-based; settings: read-out: Activity
Outline: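 Normal human gastric epithelial GES-1 cells, seeded at 3×10^3 cells per well and exposed to 100 μM. Antiproliferation rate was read by MTS assay.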

[2] = molecular target: Lysine-specific demethylase 5A (Homo sapiens, UniProt P29375); test: Inhibition of KDM5A (unknown origin) at 0.01 uM relative to control
[3] = molecular target: T1, Lysine-specific demethylase 4A (Homo sapiens) (UniProt O75164); test: Inhibition of KDM4A (unknown origin) at 0.01 uM relative to control
T1 sequence (whole entry): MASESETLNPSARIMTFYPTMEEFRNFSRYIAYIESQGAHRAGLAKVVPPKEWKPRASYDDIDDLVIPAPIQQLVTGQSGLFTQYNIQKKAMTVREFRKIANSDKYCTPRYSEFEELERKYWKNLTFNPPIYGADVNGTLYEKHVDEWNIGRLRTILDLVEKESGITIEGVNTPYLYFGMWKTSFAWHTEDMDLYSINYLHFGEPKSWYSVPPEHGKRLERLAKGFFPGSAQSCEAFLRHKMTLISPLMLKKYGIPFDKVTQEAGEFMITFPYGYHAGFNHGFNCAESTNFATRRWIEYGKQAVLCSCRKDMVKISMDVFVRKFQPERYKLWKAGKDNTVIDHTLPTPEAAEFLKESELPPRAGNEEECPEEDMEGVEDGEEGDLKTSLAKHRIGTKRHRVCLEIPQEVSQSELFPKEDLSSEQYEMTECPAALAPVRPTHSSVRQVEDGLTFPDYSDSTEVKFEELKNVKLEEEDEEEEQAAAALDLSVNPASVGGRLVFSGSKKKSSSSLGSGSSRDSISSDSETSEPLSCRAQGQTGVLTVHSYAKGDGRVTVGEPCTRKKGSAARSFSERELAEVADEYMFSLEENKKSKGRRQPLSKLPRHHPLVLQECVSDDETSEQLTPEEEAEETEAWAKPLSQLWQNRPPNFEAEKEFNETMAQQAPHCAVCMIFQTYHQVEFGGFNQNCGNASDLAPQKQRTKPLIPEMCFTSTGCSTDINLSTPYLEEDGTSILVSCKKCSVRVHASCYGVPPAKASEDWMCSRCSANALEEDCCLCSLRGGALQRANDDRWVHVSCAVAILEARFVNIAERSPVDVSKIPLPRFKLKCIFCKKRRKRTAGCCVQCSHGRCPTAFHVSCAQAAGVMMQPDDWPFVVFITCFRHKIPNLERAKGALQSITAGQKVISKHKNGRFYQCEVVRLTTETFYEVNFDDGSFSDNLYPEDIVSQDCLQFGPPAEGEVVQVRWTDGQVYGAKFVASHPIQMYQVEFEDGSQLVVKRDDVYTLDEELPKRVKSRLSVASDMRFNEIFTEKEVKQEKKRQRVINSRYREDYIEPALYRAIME

[4] = molecular target: T2, Lysine-specific demethylase 4C (Homo sapiens) (UniProt Q9H3R0); test: Inhibition of KDM4C (unknown origin) at 1 uM relative to control
T2 sequence (whole entry): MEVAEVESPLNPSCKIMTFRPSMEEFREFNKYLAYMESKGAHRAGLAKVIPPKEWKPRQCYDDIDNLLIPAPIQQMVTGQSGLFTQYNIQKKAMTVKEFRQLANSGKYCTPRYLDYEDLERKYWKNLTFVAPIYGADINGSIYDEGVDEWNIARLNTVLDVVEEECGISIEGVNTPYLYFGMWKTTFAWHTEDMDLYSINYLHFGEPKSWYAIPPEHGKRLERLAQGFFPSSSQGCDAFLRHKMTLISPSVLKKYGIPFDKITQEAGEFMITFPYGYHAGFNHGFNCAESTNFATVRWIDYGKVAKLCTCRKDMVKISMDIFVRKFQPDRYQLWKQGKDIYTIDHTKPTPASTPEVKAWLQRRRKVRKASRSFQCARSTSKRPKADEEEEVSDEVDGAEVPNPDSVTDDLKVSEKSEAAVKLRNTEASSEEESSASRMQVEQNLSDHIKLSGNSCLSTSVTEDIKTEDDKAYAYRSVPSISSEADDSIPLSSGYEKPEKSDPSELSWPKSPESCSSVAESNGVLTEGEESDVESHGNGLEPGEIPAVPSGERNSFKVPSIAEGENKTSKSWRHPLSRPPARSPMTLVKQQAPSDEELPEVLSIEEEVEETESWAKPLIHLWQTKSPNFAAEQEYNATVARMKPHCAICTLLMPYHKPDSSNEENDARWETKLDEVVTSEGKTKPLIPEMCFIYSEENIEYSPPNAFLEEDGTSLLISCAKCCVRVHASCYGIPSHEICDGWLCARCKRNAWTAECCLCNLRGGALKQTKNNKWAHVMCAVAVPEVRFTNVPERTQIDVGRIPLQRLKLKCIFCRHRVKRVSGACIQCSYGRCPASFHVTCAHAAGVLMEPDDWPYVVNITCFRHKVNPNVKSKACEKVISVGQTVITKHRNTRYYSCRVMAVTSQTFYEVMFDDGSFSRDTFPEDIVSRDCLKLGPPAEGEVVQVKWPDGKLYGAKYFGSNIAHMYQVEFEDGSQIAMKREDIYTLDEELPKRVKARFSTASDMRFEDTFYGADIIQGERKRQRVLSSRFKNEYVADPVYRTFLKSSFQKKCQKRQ

[5] = molecular target: T3, Lysine-specific demethylase 5B (Homo sapiens, UniProt Q9UGL1); test: Inhibition of KDM5B in human MKN-45 cells assessed as increase in H3K4me3 accumulation measured after 5 days by Hoechst 33342 staining based immunofluorescence assay; format: cell-based; settings: time 5.0 day
Outline: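 MKN45 cells were seeded and left 24 h, then treated for 5 days. Cells were fixed in 4% paraformaldehyde, permeabilised with 0.1% Triton X-100 for 20 min and blocked with 5% BSA for 1 h. H3K4me2 or H3K4me3 primary antibody was applied at 4°C overnight, followed by Alexa Fluor 488 secondary and Hoechst 33342 (5 µg/mL) nuclear stain. Signal was quantified by high content imaging; three independent experiments.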

[6] = molecular target: T3, Lysine-specific demethylase 5B; test: Inhibition of KDM5B in human MKN-45 cells assessed as increase in H3K4me3 accumulation at 0.5 to 20 uM measured after 5 days by Western blot analysis; format: cell-based; settings: dose 0.5-20 µM, time 5.0 day; outline: as §1
[7] = molecular target: T1, Lysine-specific demethylase 4A (Homo sapiens); test: Inhibition of KDM4A (unknown origin) at 0.25 uM relative to control

T3 sequence (Q9UGL1 whole entry): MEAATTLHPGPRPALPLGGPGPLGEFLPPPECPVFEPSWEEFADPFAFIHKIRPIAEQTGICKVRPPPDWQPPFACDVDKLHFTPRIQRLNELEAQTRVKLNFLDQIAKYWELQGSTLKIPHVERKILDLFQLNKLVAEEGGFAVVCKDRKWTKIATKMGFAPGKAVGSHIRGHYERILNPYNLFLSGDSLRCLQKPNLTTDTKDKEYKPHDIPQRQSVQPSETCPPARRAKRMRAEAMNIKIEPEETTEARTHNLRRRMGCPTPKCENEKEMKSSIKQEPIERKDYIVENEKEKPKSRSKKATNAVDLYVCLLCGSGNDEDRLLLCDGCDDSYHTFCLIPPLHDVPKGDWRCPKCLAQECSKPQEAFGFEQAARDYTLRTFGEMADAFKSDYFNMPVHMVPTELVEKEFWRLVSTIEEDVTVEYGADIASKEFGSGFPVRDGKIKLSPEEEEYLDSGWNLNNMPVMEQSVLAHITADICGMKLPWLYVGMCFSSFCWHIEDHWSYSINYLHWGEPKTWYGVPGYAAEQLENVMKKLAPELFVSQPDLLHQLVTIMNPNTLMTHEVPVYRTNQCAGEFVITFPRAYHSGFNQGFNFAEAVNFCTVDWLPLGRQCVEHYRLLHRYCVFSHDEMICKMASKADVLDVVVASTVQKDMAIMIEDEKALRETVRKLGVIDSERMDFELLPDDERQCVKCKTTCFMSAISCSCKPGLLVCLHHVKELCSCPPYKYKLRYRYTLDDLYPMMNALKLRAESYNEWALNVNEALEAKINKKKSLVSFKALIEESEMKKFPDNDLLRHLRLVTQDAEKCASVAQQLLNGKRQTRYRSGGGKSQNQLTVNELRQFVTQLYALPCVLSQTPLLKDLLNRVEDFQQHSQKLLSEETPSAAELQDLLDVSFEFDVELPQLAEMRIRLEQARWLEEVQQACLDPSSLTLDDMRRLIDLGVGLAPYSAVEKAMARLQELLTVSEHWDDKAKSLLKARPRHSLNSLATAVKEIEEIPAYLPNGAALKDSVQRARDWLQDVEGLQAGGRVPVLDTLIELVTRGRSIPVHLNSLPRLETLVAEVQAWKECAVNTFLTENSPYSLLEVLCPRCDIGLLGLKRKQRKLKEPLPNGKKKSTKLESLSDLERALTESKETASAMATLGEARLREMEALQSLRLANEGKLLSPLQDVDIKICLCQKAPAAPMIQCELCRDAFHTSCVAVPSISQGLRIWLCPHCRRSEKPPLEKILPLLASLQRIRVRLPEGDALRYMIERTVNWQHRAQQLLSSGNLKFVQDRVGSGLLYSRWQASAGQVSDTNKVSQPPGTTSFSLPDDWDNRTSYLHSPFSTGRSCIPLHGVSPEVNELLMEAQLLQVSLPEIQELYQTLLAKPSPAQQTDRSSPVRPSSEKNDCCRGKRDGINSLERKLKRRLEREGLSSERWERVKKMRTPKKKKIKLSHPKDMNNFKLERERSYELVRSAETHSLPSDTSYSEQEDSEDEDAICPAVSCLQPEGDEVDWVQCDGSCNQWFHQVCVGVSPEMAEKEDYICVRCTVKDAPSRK
Sequence of Lysine-specific demethylase 5A (P29375 whole entry): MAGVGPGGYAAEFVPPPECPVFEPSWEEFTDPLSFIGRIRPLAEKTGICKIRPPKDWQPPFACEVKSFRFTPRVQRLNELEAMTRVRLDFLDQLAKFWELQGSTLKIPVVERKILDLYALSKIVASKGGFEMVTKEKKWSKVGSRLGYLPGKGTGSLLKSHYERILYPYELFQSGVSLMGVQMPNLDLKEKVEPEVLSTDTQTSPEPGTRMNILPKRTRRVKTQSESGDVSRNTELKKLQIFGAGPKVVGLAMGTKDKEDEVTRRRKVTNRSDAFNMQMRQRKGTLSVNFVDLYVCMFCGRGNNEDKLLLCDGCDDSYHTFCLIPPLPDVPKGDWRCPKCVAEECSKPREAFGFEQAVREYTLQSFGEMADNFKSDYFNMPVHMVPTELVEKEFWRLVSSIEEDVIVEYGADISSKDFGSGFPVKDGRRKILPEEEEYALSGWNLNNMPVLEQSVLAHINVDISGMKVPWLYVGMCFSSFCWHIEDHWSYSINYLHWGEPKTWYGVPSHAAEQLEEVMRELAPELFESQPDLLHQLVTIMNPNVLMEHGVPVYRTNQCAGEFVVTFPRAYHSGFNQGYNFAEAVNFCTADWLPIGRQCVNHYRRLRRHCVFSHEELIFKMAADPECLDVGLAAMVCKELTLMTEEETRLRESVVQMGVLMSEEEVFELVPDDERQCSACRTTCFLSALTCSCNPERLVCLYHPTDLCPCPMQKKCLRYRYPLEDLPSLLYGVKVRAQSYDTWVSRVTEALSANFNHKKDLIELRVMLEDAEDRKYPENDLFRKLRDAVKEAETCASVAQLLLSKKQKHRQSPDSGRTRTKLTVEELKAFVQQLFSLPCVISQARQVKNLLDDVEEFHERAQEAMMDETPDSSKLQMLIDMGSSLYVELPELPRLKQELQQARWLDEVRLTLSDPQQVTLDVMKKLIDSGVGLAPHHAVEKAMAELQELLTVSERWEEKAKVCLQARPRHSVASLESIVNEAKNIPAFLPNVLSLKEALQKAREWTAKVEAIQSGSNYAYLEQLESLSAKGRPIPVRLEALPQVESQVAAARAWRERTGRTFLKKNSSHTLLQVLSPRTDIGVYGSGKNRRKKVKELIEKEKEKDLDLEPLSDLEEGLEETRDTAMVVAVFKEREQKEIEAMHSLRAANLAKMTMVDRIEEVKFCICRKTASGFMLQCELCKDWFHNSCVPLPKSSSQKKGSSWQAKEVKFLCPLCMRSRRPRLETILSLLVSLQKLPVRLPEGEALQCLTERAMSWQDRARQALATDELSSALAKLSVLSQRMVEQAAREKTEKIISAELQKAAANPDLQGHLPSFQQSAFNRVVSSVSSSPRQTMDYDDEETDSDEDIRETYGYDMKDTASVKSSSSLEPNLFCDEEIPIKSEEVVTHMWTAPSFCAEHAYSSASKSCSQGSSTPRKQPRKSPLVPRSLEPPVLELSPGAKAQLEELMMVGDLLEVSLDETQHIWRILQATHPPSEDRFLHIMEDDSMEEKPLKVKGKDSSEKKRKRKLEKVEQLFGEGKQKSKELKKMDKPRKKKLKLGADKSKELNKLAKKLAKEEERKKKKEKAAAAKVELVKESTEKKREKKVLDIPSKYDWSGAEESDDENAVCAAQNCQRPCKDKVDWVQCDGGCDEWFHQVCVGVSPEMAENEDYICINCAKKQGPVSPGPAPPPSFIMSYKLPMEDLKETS

inhibition [2]: 20.1%
inhibition [3]: 5.12%
inhibition [4]: 50.1%
inhibition [5]: Dose-dependent effect
inhibition [6]: Active
inhibition [7]: 29.4%
SMILES: COc1ccc(-n2cc(C(=O)NCC(C)(C)N3CCOCC3)c(-c3ccccc3)n2)cc1
inhibition (MKN-45): inactive
inhibition at 100 µM [1]: < 10%
